The structures appear in SMILES notation.

The target in the assay is 5-hydroxytryptamine receptor 2B (Rattus norvegicus, UniProt P30994). The assay can be described thus: The binding affinity to 5-hydroxytryptamine 2B receptor of rat fundus. The settings on record: read-out: pA2 (converted). The method in brief: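 Isolated rat stomach fundus strip preparation. After a 1-h equilibration, 5-HT oxalate dose-response curves (9–11 increasing concentrations) were run without and with 4–5 increasing concentrations of test compound. Apparent affinity was expressed as pA2 by Arunlakshana–Schild analysis, with linear regression giving both pA2 and Schild plot slope.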
5-hydroxytryptamine receptor 2B, sequence (P30994 whole entry): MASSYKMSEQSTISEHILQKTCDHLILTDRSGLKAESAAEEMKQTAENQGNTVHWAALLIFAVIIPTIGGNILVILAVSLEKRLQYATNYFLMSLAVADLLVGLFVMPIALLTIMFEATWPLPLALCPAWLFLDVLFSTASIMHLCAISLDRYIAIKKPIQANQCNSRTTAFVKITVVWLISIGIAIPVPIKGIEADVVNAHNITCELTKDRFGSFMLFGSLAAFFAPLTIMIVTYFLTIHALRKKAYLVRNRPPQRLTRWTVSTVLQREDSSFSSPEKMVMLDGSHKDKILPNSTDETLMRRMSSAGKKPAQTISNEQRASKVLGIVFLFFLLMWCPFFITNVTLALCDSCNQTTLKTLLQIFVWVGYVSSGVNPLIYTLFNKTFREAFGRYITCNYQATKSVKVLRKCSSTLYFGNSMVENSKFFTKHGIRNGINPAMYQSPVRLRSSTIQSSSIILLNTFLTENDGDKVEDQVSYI
Regarding `CN(C)CCNc1ccccc1`, the Kb is 955 nM.

Consider `CN(C)CCC1=CCc2ccccc21`, for which the Kb was 2090 nM.

On to `CN(C)CCCc1ccccc1`, for which the Kb is 8130 nM.

Regarding `NC1CCc2ccccc2C1` (stereo not drawn), the Kb was 2450 nM.

Turning to `CNCCc1c[nH]c2ccccc12`, the Kb was 1070 nM.

For `CN(C)CCC(=O)c1ccccc1`, the Kb was 4790 nM.

For `NCCC1CCc2ccccc21` (racemic), the Kb was 2510 nM.

Regarding `CN(C)CCC1CNc2ccccc21` (racemic), the Kb is 2090 nM.

Consider `CN(C)CCC1CCc2ccccc21` (racemic), for which the Kb was 4570 nM.

Take `CNCCC1CCc2ccccc21` (racemic): the Kb is 4270 nM.

`COc1ccc2c(c1)C(CCN(C)C)CN2` (racemic): the Kb was 182 nM.

`CNCCC1CCc2ccccc21` (stereo in doubt; 4d): the Kb is 2190 nM.

For the compound `NCCc1c[nH]c2ccccc12` [TRYPTAMINE], the Kb is 537 nM.
